Results on 23 molecules are retold here after ChEMBL document CHEMBL1926666, “Synthesis of novel 3-cyclohexylpropanoic acid-derived nitrogen heterocyclic compounds and their evaluation for tuberculostatic activity” (Bioorg Med Chem, 2012).

Converted amounts (≈) assume the structure as drawn.

In the test the test system is Mycobacterium tuberculosis. Put plainly: Antituberculosis activity against multidrug-resistant Mycobacterium tuberculosis isolate Spec. 192 by twofold serial dilution method. In kind it is functional. The essentials: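 Classical two-fold test-tube serial dilution in Youmans' modified Proskauer–Beck liquid medium with 10% bovine serum. Inocula from 14-day cultures. Compounds in ethylene glycol, 10 mg/mL stock, geometric dilutions in medium; 3.1, 6.2, 12.5, 25, 50 and 100 µg/mL evaluated. Incubation at 37 °C. MIC = lowest concentration inhibiting growth relative to a compound-free tube. INH, PZA and RMP served as reference drugs.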
`CO[C@H]1/C=C/O[C@@]2(C)Oc3c(C)c(O)c4c(O)c(c(/C=N/N5CCN(C)CC5)c(O)c4c3C2=O)NC(=O)/C(C)=C\C=C\[C@H](C)[C@H](O)[C@@H](C)[C@@H](O)[C@@H](C)[C@H](OC(C)=O)[C@@H]1C` [RIFAMPIN] returned a minimal inhibitory concentration (MIC) of 1.2 mg/L (≈ 1.46 µM).
Then `NNC(=O)c1ccncc1` [ISONIAZID], with 0.5 mg/L (≈ 3.65 µM); and `O=C(CCC1CCCCC1)NN=C1SCCS1`, with 100 mg/L (≈ 367 µM).
The figure for `S=c1[nH]nc(CCC2CCCCC2)[nH]1` is 50 mg/L (≈ 237 µM); for `Cn1c(CCC2CCCCC2)n[nH]c1=S` it is 100 mg/L (≈ 444 µM); for `NC(=O)c1cnccn1` [PYRAZINAMIDE] it is 25 mg/L (≈ 203 µM).
The figure for `CSC(=S)NNC(=O)CCC1CCCCC1` is 50 mg/L (≈ 192 µM); for `C=CCn1c(CCC2CCCCC2)n[nH]c1=S` it is 50 mg/L (≈ 199 µM); for `S=c1[nH]nc(CCC2CCCCC2)n1C1CCCCC1` it is 100 mg/L (≈ 341 µM).
`CSC(=NNC(=O)CCC1CCCCC1)SC`: the lowest concentration to inhibit growth (MIC) was 50 mg/L (≈ 182 µM).
The figure for `CNC(=S)NNC(=O)CCC1CCCCC1` is 100 mg/L (≈ 411 µM); for `Brc1cnc2[nH]c(CCC3CCCCC3)nc2c1` it is 6.2 mg/L (≈ 20.1 µM).
The figure for `c1cnc2[nH]c(CCC3CCCCC3)nc2c1` is 50 mg/L (≈ 218 µM); for `O=[N+]([O-])c1cc(Cl)cc2[nH]c(CCC3CCCCC3)nc12` it is 12.5 mg/L (≈ 40.6 µM).
Then `CC1(C)CNc2nnc(CCC3CCCCC3)n2C1`, with 100 mg/L (≈ 381 µM); and `S=c1[nH]nc(CCC2CCCCC2)o1`, with 25 mg/L (≈ 118 µM).
Regarding `O=C(CCC1CCCCC1)NNC(=S)Nc1ccc(Cl)cc1`, it took 50 mg/L (≈ 147 µM) to inhibit growth (MIC).
The molecule `O=C(CCC1CCCCC1)NNC(=S)NC1CCCCC1` showed an MIC of 100 mg/L (≈ 321 µM).
The figure for `c1ccc2nc3cc4[nH]c(CCC5CCCCC5)nc4cc3nc2c1` is 1.5 mg/L (≈ 4.54 µM).
Then `Cl.Cl.c1cc2nc(CCC3CCCCC3)[nH]c2cn1`, with 25 mg/L; and `S=c1[nH]nc(CCC2CCCCC2)n1-c1ccc(Cl)cc1`, with 100 mg/L (≈ 311 µM); and `C=CCNC(=S)NNC(=O)CCC1CCCCC1`, with 100 mg/L (≈ 371 µM).
Then `c1ccc2c(c1)ccc1nc(CCC3CCCCC3)[nH]c12`, with 1.5 mg/L (≈ 5.39 µM).

One may read the MIC as the least concentration at which growth counts as inhibited. A lower MIC goes with greater potency.
